Converted amounts (≈) assume the structure as drawn. The source made the active and inactive calls. No cut-off for these calls is given here.
Assays:
ScN2a [1] = assay: Cytotoxicity against ScN2a cells; format: functional; details: Mus musculus, read-out: LD50 (the source's name)
In short: (§1)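 Scrapie-infected mouse neuroblastoma ScN2a cells, seeded at about 40 000 cells/well, were exposed to compound for 5 days at 37 °C; concentrations up to 25 µM, final DMSO ≤0.25%. Viability was read first with calcein-AM (ex/em 492/525 nm). The same wells were then lysed, Benzonase-treated, digested with proteinase K (1 h, 37 °C), PTA-precipitated and assayed for PrP 27-30 by direct ELISA (D18 antibody, AP/pNPP). Triplicate, three independent experiments.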

ScN2a [2] = assay: Reduction of PrPSC accumulation in ScN2a cells; format: functional, cell-based; details: Mus musculus; in short: as §1
[3] = Solubility in phosphate buffer at pH 6.5 at 500 uM; format: physicochemical
ScN2a [4] = assay: Reduction of PrPSC accumulation in ScN2a cells upto 25 uM; format: functional, cell-based; details: Mus musculus; in short: as §1
[5] = molecular target: T1, Adenosine receptor A1 (Homo sapiens) (UniProt P30542); assay: Inhibition of human adenosine A1 receptor at 5 uM relative to DPCPX
T1 sequence (whole entry): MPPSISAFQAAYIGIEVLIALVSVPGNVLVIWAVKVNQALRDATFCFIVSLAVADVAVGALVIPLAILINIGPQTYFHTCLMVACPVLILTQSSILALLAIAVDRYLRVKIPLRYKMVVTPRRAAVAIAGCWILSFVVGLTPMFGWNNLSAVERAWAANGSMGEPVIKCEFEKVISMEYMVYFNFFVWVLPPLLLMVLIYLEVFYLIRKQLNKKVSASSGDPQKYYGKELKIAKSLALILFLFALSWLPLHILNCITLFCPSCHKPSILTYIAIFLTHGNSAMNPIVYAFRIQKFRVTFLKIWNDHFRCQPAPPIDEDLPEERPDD
In short: (§2)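 Human adenosine receptor subtypes hA1, hA2a and hA3 were tested with compound at 5 µM. Inhibition is expressed relative to a selective reference also used at 5 µM, taken as 100%: DPCPX for hA1, NECA for hA2a, IB-MECA for hA3.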

[6] = molecular target: Adenosine receptor A2a (Homo sapiens) (UniProt P29274); assay: Inhibition of human adenosine A2a receptor at 5 uM relative to NECA; in short: as §2
[7] = molecular target: T2, Adenosine receptor A3 (Homo sapiens) (UniProt P0DMS8); assay: Inhibition of human adenosine A3 receptor ar 5 uM realtive to IB-MECA; in short: as §2
T2 sequence (whole entry): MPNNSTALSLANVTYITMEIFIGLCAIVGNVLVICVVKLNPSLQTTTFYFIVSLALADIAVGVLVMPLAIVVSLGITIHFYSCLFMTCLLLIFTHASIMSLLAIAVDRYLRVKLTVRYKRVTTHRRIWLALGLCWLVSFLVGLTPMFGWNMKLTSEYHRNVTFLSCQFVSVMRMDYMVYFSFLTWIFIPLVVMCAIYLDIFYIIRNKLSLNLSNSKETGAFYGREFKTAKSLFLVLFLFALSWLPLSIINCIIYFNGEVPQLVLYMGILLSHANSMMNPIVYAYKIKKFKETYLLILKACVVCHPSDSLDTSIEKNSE

Adenosine receptor A1 = molecular target: T3, Adenosine receptor A1 (Homo sapiens, UniProt P30542); assay: Inhibitory constant aganist human adenosine A1 receptor
T3 sequence (P30542 whole entry): T1 sequence (whole entry)

Adenosine receptor A2a (Homo sapiens), sequence (P29274 whole entry): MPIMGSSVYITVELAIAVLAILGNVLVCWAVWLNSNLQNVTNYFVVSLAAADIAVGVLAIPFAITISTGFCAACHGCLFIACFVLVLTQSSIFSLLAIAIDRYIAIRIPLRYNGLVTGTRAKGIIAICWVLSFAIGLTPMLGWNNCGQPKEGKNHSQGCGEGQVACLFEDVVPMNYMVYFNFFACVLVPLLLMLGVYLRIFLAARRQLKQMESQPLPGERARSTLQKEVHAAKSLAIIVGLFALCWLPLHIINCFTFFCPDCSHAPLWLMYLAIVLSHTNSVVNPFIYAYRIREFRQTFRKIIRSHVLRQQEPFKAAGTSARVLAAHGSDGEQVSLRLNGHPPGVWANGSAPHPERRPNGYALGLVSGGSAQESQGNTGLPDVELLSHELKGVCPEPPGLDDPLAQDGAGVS

Which CC50 (ScN2a [1]) does the source give for CCN(CC)CCSc1nc(N)c(C#N)c(-c2cc(Cl)cc(Cl)c2)c1C#N here?
Its CC50 is greater than 25 µM.

What about the EC50 (ScN2a [2]) of the same compound?
The EC50 was 2.2 µM.

Which results are given for CN(C)CCCSc1nc(N)c(C#N)c(-c2ccco2)c1C#N?
CC50 (ScN2a [1]): > 25 µM; EC50 (ScN2a [2]): 10.2 µM; solubility at 500 µM [3]: > 400 µM

Which results are given for CCN(CC)CCSc1nc(N)c(C#N)c(-c2cccc(Cl)c2)c1C#N?
CC50 (ScN2a [1]): > 25 µM; EC50 (ScN2a [2]): 5.3 µM

For N#Cc1c(N)nc2sc(C(=O)c3ccccc3[N+](=O)[O-])c(N)c2c1-c1ccco1, which CC50 (ScN2a [1]) is on record?
Its CC50 is greater than 25 µM.

And the EC50 (ScN2a [2])?
Its EC50 is 10.9 µM.

Which EC50 (ScN2a [2]) does the source give for N#Cc1c(N)nc(SCc2ncc[nH]2)c(C#N)c1-c1ccccc1 here?
Its EC50 is greater than 25 µM.

For N#Cc1c(N)nc(SCCN2CCOCC2)c(C#N)c1-c1ccco1, which CC50 (ScN2a [1]) is on record?
Its CC50 is greater than 25 µM.

And the Activity (ScN2a [4])?
Its Activity is “inactive”.

For N#Cc1c(N)nc(SCC(N)=O)c(C#N)c1-c1ccco1, which CC50 (ScN2a [1]) is on record?
The CC50 was greater than 25 µM.

And the Activity (ScN2a [4])?
The Activity was “inactive”.

Which CC50 (ScN2a [1]) does the source give for N#Cc1c(N)nc(SCCN2CCCCC2)c(C#N)c1-c1ccco1 here?
The CC50 was greater than 25 µM.

What about the EC50 (ScN2a [2]) of the same compound?
The EC50 was 8.1 µM.

And the solubility at 500 µM [3]?
Its solubility at 500 µM is greater than 400 µM.

For CN(C)CCCN1c2ccccc2Sc2ccc(Cl)cc21 [CHLORPROMAZINE], which solubility at 500 µM [3] is on record?
The solubility at 500 µM was greater than 400 µM.

What does the source list for CCCCN(CCCC)CCSc1nc(N)c(C#N)c(-c2ccco2)c1C#N?
CC50 (ScN2a [1]): > 25 µM; Activity (ScN2a [4]): inactive

With CN(CCSc1nc(N)c(C#N)c(-c2ccco2)c1C#N)Cc1ccccc1 as the compound, how does the CC50 (ScN2a [1]) read?
The CC50 was greater than 25 µM.

And the Activity (ScN2a [4])?
Its Activity is “inactive”.

Which CC50 (ScN2a [1]) does the source give for CCN(CC)CCSc1nc(N)c(C#N)c(-c2ccc(Cl)c(Cl)c2)c1C#N here?
The CC50 was greater than 25 µM.

What about the EC50 (ScN2a [2]) of the same compound?
Its EC50 is 7.2 µM.

And the solubility at 500 µM [3]?
The solubility at 500 µM was 200 µM (≈ 84.1 µg/mL).

For N#Cc1c(N)nc(SCc2ccccc2)c(C#N)c1-c1cccs1, which CC50 (ScN2a [1]) is on record?
Its CC50 is greater than 25 µM.

What about the Activity (ScN2a [4]) of the same compound?
Its Activity is “inactive”.

What does the source list for N#Cc1c(N)nc(SCCCN)c(C#N)c1-c1ccco1?
CC50 (ScN2a [1]): > 25 µM; Activity (ScN2a [4]): inactive

Which inhibition [5] does the source give for CCN(CC)CCSc1nc(N)c(C#N)c(-c2ccccc2Cl)c1C#N here?
Its inhibition is 95%.

What about the CC50 (ScN2a [1]) of the same compound?
Its CC50 is greater than 25 µM.

And the inhibition [6]?
The inhibition was 62%.

What about the EC50 (ScN2a [2]) of the same compound?
Its EC50 is 5.5 µM.

What about the inhibition [7] of the same compound?
The inhibition was 77%.

And the solubility at 500 µM [3]?
Its solubility at 500 µM is greater than 400 µM.

And the Ki (Adenosine receptor A1)?
Its Ki is 0.59 µM.

For N#Cc1c(N)nc(SCCCN2CCCCC2)c(C#N)c1-c1ccco1, which CC50 (ScN2a [1]) is on record?
Its CC50 is greater than 25 µM.

What about the EC50 (ScN2a [2]) of the same compound?
The EC50 was 6 µM.

What about the solubility at 500 µM [3] of the same compound?
The solubility at 500 µM was greater than 400 µM.

Which CC50 (ScN2a [1]) does the source give for CCN(CC)CCSc1nc(N)c(C#N)c(-c2ccc(Br)cc2)c1C#N here?
Its CC50 is greater than 25 µM.

And the EC50 (ScN2a [2])?
The EC50 was 6.1 µM.

What about the solubility at 500 µM [3] of the same compound?
Its solubility at 500 µM is 200 µM (≈ 86.1 µg/mL).

With CC(C)N(CCSc1nc(N)c(C#N)c(-c2ccco2)c1C#N)C(C)C as the compound, how does the CC50 (ScN2a [1]) read?
The CC50 was greater than 25 µM.

And the EC50 (ScN2a [2])?
The EC50 was 13.4 µM.

Which CC50 (ScN2a [1]) does the source give for N#Cc1c(N)nc(SCCN2CCCC2)c(C#N)c1-c1ccco1 here?
The CC50 was greater than 25 µM.

What about the EC50 (ScN2a [2]) of the same compound?
The EC50 was 10.6 µM.

What about the solubility at 500 µM [3] of the same compound?
The solubility at 500 µM was 200 µM (≈ 67.9 µg/mL).

Which EC50 (ScN2a [2]) does the source give for CCCn1c(=O)c2[nH]c(C3CCCC3)nc2n(CCC)c1=O [1,3-DIPROPYL-8-CYCLOPENTYLXANTHINE [DPCPX]] here?
Its EC50 is greater than 25 µM.

What does the source list for N#Cc1c(N)nc(Sc2ccccc2N)c(C#N)c1-c1ccco1?
CC50 (ScN2a [1]): > 80 µM; EC50 (ScN2a [2]): 80 µM

What does the source list for CCN(CC)CCSc1nc(N)c(C#N)c(-c2cccc(Br)c2)c1C#N?
CC50 (ScN2a [1]): > 25 µM; EC50 (ScN2a [2]): 4.3 µM

Which CC50 (ScN2a [1]) does the source give for CCN(CC)CCCC(C)Nc1c2ccc(Cl)cc2nc2ccc(OC)cc12 (stereo not drawn) [QUINACRINE] here?
Its CC50 is 7.8 µM.

What about the EC50 (ScN2a [2]) of the same compound?
Its EC50 is 0.8 µM.

For CCN(CC)CCSc1nc(N)c(C#N)c(-c2ccc(Cl)cc2)c1C#N, which CC50 (ScN2a [1]) is on record?
Its CC50 is greater than 25 µM.

What about the EC50 (ScN2a [2]) of the same compound?
The EC50 was 7.5 µM.

What about the solubility at 500 µM [3] of the same compound?
The solubility at 500 µM was 200 µM (≈ 77.2 µg/mL).

With COc1ccc(-c2c(C#N)c(N)nc(SCc3ncc[nH]3)c2C#N)cc1 as the compound, how does the EC50 (ScN2a [2]) read?
Its EC50 is greater than 25 µM.

Which CC50 (ScN2a [1]) does the source give for CN(C)CCSc1nc(N)c(C#N)c(-c2ccco2)c1C#N here?
Its CC50 is greater than 25 µM.

And the EC50 (ScN2a [2])?
Its EC50 is 13.9 µM.

What does the source list for CCN(CC)CCSc1nc(N)c(C#N)c(-c2cccc(Cl)c2Cl)c1C#N?
CC50 (ScN2a [1]): > 25 µM; EC50 (ScN2a [2]): 4.5 µM; solubility at 500 µM [3]: 200 µM (≈ 84.1 µg/mL)

With CCN(CC)CCSc1nc(N)c(C#N)c(-c2ccco2)c1C#N as the compound, how does the CC50 (ScN2a [1]) read?
Its CC50 is greater than 25 µM.

What about the EC50 (ScN2a [2]) of the same compound?
The EC50 was 8.8 µM.

What about the solubility at 500 µM [3] of the same compound?
The solubility at 500 µM was greater than 400 µM.

Which EC50 (ScN2a [2]) does the source give for CNC(=O)[C@H]1O[C@@H](n2cnc3c(NCc4cccc(I)c4)ncnc32)[C@H](O)[C@@H]1O [IB-MECA] here?
The EC50 was greater than 25 µM.

For CN(Cc1cnc2nc(N)nc(N)c2n1)c1ccc(C(=O)N[C@@H](CCC(=O)O)C(=O)O)cc1 [METHOTREXATE], which solubility at 500 µM [3] is on record?
Its solubility at 500 µM is greater than 400 µM.

From ChEMBL document CHEMBL1139220, “Structure-activity relationship study of prion inhibition by 2-aminopyridine-3,5-dicarbonitrile-based compounds: parallel synthesis, bioactivity, and in vitro pharmacokinetics” (J Med Chem, 2007)
